Series [1] relates to CWR22R. The series can be described thus: Antitumor activity against human CWR22Rv1 cells xenografted in SCID mouse assessed as reduction in Bcl2 protein expression at 20 mg/kg, ip dosed once daily for 5 days per week for 28 days by SDS-PAGE and Western blotting method. It is filed as functional, organism-based. The arrangement: dose 20 mg/kg. The method in brief:
(§1)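 CWR22Rv1 cells (1 × 10⁶) implanted subcutaneously in male SCID mice, castrated; at ~100 mm³ tumors, randomized (n = 6/group) to vehicle (40% β-cyclodextrin in ddH₂O) or drug ip in same vehicle once daily, 5 days/week for 28 days. Tumor lysates made in RIPA buffer, 50 μg protein from pooled samples (n = 6) on 10% SDS–PAGE, immunoblotted; GAPDH as loading control.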
In general terms: Xenograft models place foreign cells or tissue in a host animal.

In series [2] the test system is LNCaP. Put plainly: Reduction in cell viability in human LNCAP cells at 5 uM after 72 hrs by MTT assay. The format is functional, cell-based. The method in brief: (§2)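 LNCaP cells transfected with 100 nM AR and/or Mnk1 siRNA (or scrambled control) by lipofection for 18 h, washed twice with PBS, returned to growth medium; drug added 24 h later, viability read by MTT after 72 h. Untransfected cells treated alike. Knockdown confirmed by immunoblot; three independent experiments, normalized to control cells.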
(In general: Formazan colour is commonly taken as a measure of viable cells.)

For series [3], the system named is LNCaP. The series can be described thus: Reduction in cell viability in human LNCAP cells in presence of AR siRNA at 2.5 uM and 5 uM after 72 hrs by MTT assay. It is filed as functional, cell-based. An outline of the steps: as §2
Series [4] concerns LNCaP. Put plainly: Reduction in cell viability in human LNCAP cells in presence of Mnk1 siRNA at 2.5 uM and 5 uM after 72 hrs by MTT assay. It is filed as functional, cell-based. The method in brief: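 LNCaP cells in RPMI 1640 with 10% FBS were transfected with 100 nM Mnk1 siRNA (Lipofectamine 2000) for 18 h, with scrambled siRNA as control. After two PBS washes they were returned to growth medium, dosed 24 h later, and harvested after 72 h. Viability was read by MTT and normalized to control cells, as mean ± SEM of three independent experiments.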

A short description of series [5]: Antitumor activity against human CWR22Rv1 cells xenografted in SCID mouse assessed as tumor growth at 20 mg/kg, ip dosed once daily for 5 days per week for 28 days. The format is functional, CWR22R. Particulars: route intraperitoneal. An outline of the steps: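 Castrated male SCID mice carrying subcutaneous CWR22Rv1 tumors (1 × 10⁶ cells implanted; ~100 mm³ at randomization, n = 6/group) given ip drug in 40% β-cyclodextrin/ddH₂O once daily, 5 days/week for 28 days; vehicle controls. Tumor volume followed; %T/C = median treated volume/median control volume at day 28 × 100. Body weight tracked as toxicity marker.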

Series [6] is described as follows: Antitumor activity against human CWR22Rv1 cells xenografted in SCID mouse assessed as inhibition of tumor growth at 20 mg/kg, ip dosed once daily for 5 days per week for 28 days. The settings on record: 22Rv1, ip, route intraperitoneal, read-out: TGI. It is filed as functional, CWR22R.
Series [7] relates to Mus musculus. Put plainly: Toxicity in human CWR22Rv1 cells xenografted SCID mouse assessed as effect on body weight at 20 mg/kg, ip dosed once daily for 5 days per week for 28 days. It is filed as organism-based. The arrangement: dose 20 mg/kg, route intraperitoneal. Particulars: in vivo. An outline of the steps:
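Castrated male SCID mice carried subcutaneous CWR22Rv1 tumors (1 × 10⁶ cells implanted) and were randomized at ~100 mm³, n = 6/group. Dosing was ip 20 mg/kg once daily, 5 days/week for 28 days, in 40% β-cyclodextrin in ddH₂O, against vehicle. Body weight was monitored throughout as a surrogate toxicity marker.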

Series [8] relates to CWR22R. Put plainly: Antitumor activity against human CWR22Rv1 cells xenografted in SCID mouse assessed as reduction in fAR protein expression at 20 mg/kg, ip dosed once daily for 5 days per week for 28 days by SDS-PAGE and Western blotting method. The format is functional, organism-based. Also noted: dose 20 mg/kg. The method in brief:
as §1

The subject of series [9] is CWR22R. Put plainly: Antitumor activity against human CWR22Rv1 cells xenografted in SCID mouse assessed as reduction in AR-V7 protein expression at 20 mg/kg, ip dosed once daily for 5 days per week for 28 days by SDS-PAGE and Western blotting method. Also noted: dose 20 mg/kg. It is filed as functional, organism-based. An outline of the steps:
as §1

Series [10] relates to CWR22R. Put plainly: Antitumor activity against human CWR22Rv1 cells xenografted in SCID mouse assessed as reduction in peIF4E protein expression at 20 mg/kg, ip dosed once daily for 5 days per week for 28 days by SDS-PAGE and Western blotting method. It is filed as functional, organism-based. The arrangement: dose 20 mg/kg. The method in brief:
as §1

Series [11] deals with CWR22R. The series can be described thus: Antitumor activity against human CWR22Rv1 cells xenografted in SCID mouse assessed as reduction in cyclin D1 protein expression at 20 mg/kg, ip dosed once daily for 5 days per week for 28 days by SDS-PAGE and Western blotting method. The arrangement: dose 20 mg/kg. It is filed as functional, organism-based. The method in brief: as §1

Calls of active or inactive are those of the source. The rule behind the calls is not given here.

Regarding `CC1=C(/C=C/C(C)=C/C=C/C(C)=C\C(=O)Nc2cccc(F)c2)C(C)(C)CCC1n1ccnc1` (stereo unspecified), the outcome in [1], in series [2], in series [3], in series [4], in series [8] and in [9] was Active. In addition, the outcome in series [10] and in series [11] was Active. In [5], the T/C (in general, the ratio of treated to control) is listed as 38.8%. The inhibition in vivo at 20 mg/kg in series [6] was 61.2%. The Activity result in series [7] is listed as “Non-toxic”.

(Values after ChEMBL document CHEMBL3414559, “Novel C-4 heteroaryl 13-cis-retinamide Mnk/AR degrading agents inhibit cell proliferation and migration and induce apoptosis in human breast and prostate cancer cells and suppress growth of MDA-MB-231 human breast and CWR22Rv1 human prostate tumor xenografts in mice” (J Med Chem, 2015).)
